The results in this text go back to ChEMBL document CHEMBL1135117, “Identification of potent and selective oxytocin antagonists. Part 2: further investigation of benzofuran derivatives” (Bioorg Med Chem Lett, 2002).

Broadly, the clearance is the volume of plasma or blood freed of the substance per unit of time. In general, half-life refers to the time needed for the level to fall by half in the phase considered. Broadly, the bioavailability is dose-corrected exposure relative to a reference, in per cent. What is called Ki is the dissociation constant of the complex between target and ligand, obtained from inhibition or displacement. As usually defined, the AUC is concentration integrated over time. In general, logD refers to lipophilicity at a set pH, counting ionised and neutral species. Usually IC50 stands for the concentration at which inhibition is half-maximal.

The nature of data set [1]: Clearance in rat. The format is ADME, organism-based. Conditions: in vivo.
Data set [2] can be described thus: Compound was tested for its half life in rat. The format is ADME, organism-based. Conditions: in vivo.
The nature of data set [3]: Bioavailability in rat. Conditions: in vivo. Type of data set: ADME, organism-based.
The target of data set [4] is T1, Oxytocin receptor (Homo sapiens, UniProt P30559).
T1 sequence (P30559 whole entry): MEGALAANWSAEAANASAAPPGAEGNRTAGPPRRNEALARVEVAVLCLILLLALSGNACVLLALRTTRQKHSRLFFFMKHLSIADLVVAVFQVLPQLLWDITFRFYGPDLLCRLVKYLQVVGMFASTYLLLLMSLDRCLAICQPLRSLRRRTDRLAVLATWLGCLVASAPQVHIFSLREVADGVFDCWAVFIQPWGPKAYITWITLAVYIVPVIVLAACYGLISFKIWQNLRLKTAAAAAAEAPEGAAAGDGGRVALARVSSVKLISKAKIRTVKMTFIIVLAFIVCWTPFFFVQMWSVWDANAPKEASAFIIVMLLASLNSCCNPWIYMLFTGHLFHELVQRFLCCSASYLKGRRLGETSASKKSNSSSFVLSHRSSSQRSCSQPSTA
Nature of the data set: Displacement of 3[H]oxytocin from human oxytocin receptor.

Data set [5] addresses T2, Oxytocin receptor (Homo sapiens) (UniProt P30559).
T2 sequence (whole entry): T1 sequence (P30559 whole entry)
In words: Tested for ratio of displacement of 3H oxytocin from human OT in presence and absence of 50 mg/mL human serum albumin. The essentials: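 Displacement of [3H]oxytocin from human OT receptor, with IC50 measured with and without 50 mg/mL human serum albumin. The radioligand was made up in buffer containing 100 mg/mL HSA, a pre-dilution level. The value is the ratio of the IC50 with HSA to the IC50 without HSA.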
For orientation: In a radioligand displacement assay an active substance lowers the binding of a labelled ligand.

Another data set concerns the target Albumin (Homo sapiens, UniProt P02768). In words: Compound was tested for Serum albumin binding.
The nature of data set [6]: Tested for the pharmacokinetic parameter in rat and expressed as area under curve. Type of data set: ADME, organism-based. Also on record: concentration or dose not given beside the values. Conditions: in vivo.
The nature of data set [7]: Compound was tested for plasma clearance in rat. The format is ADME, organism-based.
Data set [8] can be described thus: Tested for lipophilicity. Type of data set: physicochemical. The note with it: octanol/water.
Data set [9] has as its target T3, Oxytocin receptor (Rattus norvegicus, UniProt P70536).
T3 sequence (P70536 whole entry): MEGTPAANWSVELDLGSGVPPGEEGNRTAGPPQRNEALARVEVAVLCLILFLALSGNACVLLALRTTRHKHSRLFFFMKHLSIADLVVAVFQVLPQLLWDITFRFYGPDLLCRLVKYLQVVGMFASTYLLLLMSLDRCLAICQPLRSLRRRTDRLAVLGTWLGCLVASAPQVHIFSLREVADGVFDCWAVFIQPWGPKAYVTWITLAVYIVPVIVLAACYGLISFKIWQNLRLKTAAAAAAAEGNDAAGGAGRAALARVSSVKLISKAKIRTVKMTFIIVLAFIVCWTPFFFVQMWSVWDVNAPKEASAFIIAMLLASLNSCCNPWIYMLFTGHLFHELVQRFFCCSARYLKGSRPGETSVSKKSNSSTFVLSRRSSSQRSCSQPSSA
Nature of the data set: Compound was tested for displacement of 3[H] oxytocin from rat OT receptor (in vitro). The essentials:
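Myometrium from rats that littered within 2 h, homogenised in sucrose buffer; membrane fraction pelleted at 48,000g, 4 °C. Filtration binding with [3H]oxytocin at 1 nM in 50 mM HEPES, 10 mM MgCl2, pH 7.4, plus competing ligand. Incubation 1 h at room temperature, then GF/C filtration, ice-cold buffer washes, scintillation counting of bound label.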

The next data set is filed under the species Rattus norvegicus. Nature of the data set: Serum concentration for 50% inhibition of uterine contractility response to oxytocin in rat. The format is functional, organism-based. A digest of the protocol:
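Adult female AHA rats pre-treated 18 h with diethylstilboestrol (250 µg/kg ip, corn oil), anaesthetised with pentobarbitone (60 mg/kg ip); uterine tension ~2 g. OT 0.3 µg/kg iv given 3–180 min after a single iv bolus of antagonist (DMSO/PEG200/water 20:50:30). Response = 10-min area under the contraction–time curve. Plasma drug measured by mass spectrometry in serial blood samples.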

A short description of data set [10]: Compound was tested for half life in dog. The format is ADME, organism-based, Canis lupus familiaris. The note with it: in vivo.
Data set [11] can be described thus: Tested for plasma clearance in dog. The format is ADME, organism-based, Canis lupus familiaris.
Data set [12] is described as follows: Bioavailability in dog. Type of data set: ADME, organism-based, Canis lupus familiaris. The note with it: in vivo.
For a further data set, the target named is Vasopressin V1a receptor (Homo sapiens, UniProt P37288). In words: Compound was tested for its ability to displace vasopressin from human Vasopressin V1a receptor.
A short description of data set [13]: Compound was tested for its half life in dog. Type of data set: ADME, organism-based, Canis lupus familiaris. The note with it: in vivo.
Data set [14] in a line: Compound was tested for lipophilicity. Conditions: octanol/water. The format is physicochemical.
Data set [15] is described as follows: Compound was tested for plasma clearance in dog. Type of data set: ADME, organism-based, Canis lupus familiaris.
The nature of data set [16]: Compound was tested for its lipophilicity. The note with it: octanol/water. Type of data set: physicochemical.

Bounds are passed on as bounds.

Chain of Albumin (P02768 whole entry): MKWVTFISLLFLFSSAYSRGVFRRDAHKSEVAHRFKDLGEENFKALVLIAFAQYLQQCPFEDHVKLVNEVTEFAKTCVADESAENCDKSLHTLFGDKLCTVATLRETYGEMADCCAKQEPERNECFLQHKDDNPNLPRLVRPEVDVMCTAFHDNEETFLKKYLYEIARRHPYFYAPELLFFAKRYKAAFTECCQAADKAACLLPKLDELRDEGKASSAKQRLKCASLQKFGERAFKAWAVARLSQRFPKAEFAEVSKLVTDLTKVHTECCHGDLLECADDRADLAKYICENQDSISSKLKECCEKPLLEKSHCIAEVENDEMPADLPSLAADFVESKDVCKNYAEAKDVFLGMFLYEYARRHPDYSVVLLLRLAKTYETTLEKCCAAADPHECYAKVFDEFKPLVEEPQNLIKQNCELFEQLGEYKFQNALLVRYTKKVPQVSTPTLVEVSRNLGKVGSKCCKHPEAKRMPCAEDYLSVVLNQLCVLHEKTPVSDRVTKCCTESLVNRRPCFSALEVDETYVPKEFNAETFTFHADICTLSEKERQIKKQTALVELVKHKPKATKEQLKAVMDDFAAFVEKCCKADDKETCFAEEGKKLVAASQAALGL
Chain of Vasopressin V1a receptor (P37288 whole entry): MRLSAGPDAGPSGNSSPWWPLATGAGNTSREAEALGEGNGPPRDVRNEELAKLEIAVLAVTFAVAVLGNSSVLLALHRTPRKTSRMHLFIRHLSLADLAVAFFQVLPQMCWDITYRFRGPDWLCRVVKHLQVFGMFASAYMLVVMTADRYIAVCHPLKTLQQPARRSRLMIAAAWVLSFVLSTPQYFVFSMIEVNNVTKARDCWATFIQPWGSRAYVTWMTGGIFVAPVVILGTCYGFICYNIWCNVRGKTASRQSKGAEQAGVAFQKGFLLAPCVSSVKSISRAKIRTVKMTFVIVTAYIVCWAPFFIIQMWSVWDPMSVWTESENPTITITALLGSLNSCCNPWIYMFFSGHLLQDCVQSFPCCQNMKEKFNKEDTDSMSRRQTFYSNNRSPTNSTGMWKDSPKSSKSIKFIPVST

Turning to `O=C(c1ccc2oc(CN3CCC(n4cc(C(F)(F)F)ccc4=O)CC3)cc2c1)N1CCC(N2C(=O)OCc3ccccc32)CC1`, the clearance in data set [1] worked out at 6 mL/min/kg. In data set [2], this compound showed a half-life of 102 min. For the same compound, in data set [3], the bioavailability worked out at 79%. The same compound gave a Ki on Oxytocin receptor [4] of 794 nM. Moreover, the HSA shift in [5] came to 4. The same compound displayed a Binding on Albumin of 93%. In [6], the AUC is 12000 ng·h/mL.

Regarding `O=C(Cn1cc(C(F)(F)F)ccc1=O)NCc1cc2cc(C(=O)N3CCC(N4C(=O)OCc5ccccc54)CC3)cnc2o1`, the clearance in [7] amounted to 26 mL/min/kg. The half-life in data set [2] was 36 min. For the same compound, the bioavailability in data set [3] was 2%. The compound further returned a logD in data set [8] of 1.85. Also, the IC50 on Oxytocin receptor [9] was determined as 744 nM; in the data set filed under Rattus norvegicus it was 20 nM. The same compound gave a Ki at Oxytocin receptor [4] of 3.16 nM. In addition, the HSA shift in data set [5] was found to be 19. The Binding on Albumin stood at 86.2%.

For the compound `CCOc1ccn(CC(=O)NCc2cc3cc(C(=O)N4CCC(N5C(=O)OCc6ccccc65)CC4)ccc3o2)c(=O)n1`, the figures for the half-life in data set [10] and in data set [2] were 114 min and 48 min, respectively. The clearance in data set [11] was 12 mL/min/kg; in data set [7], 35 mL/min/kg. Besides, the bioavailability was 43% in data set [12] and 2% in data set [3]. Moreover, the results for the Ki at Oxytocin receptor [4] and at Vasopressin V1a receptor were 2 nM and 1580 nM, respectively.

Consider `O=C(Cn1cc(C(F)(F)F)ccc1=O)NCc1cc2cc(C(=O)N3CCC(N4C(=O)OCc5ccccc54)CC3)ccc2o1`, for which the half-life is 90 min in data set [13] and 60 min in data set [2]. The results for the clearance in [11] and in [7] were 8 mL/min/kg and 10 mL/min/kg, respectively. For the same compound, the figures for the bioavailability in data set [12] and in [3] were 51% and 16%, respectively. For the same compound, in [14], the logD worked out at 2.16. Further, the results for the IC50 on Oxytocin receptor [9] and in the data set filed under Rattus norvegicus were 3040 nM and 20 nM, respectively. The Ki is 2 nM at Oxytocin receptor [4] and 1260 nM on Vasopressin V1a receptor. Moreover, the HSA shift in data set [5] amounted to 46. In addition, the Binding at Albumin came to 96.2%.

On to `COc1cc(OC2CCN(C(C)=O)CC2)ccc1C(=O)N1CCC(N2C(=O)OCc3ccccc32)CC1`, for which the half-life in data set [13] and in data set [2] was 66 min in each case. The bioavailability in data set [12] was 29%; in data set [3], 55%. For the same compound, the clearance in data set [7] turned out to be 51 mL/min/kg; in [15], 13 mL/min/kg. The logD in data set [16] is 1.66. The Ki was 6.31 nM on Oxytocin receptor [4] and over 2000 nM at Vasopressin V1a receptor. Besides, the midpoint of inhibition in the data set listed under Rattus norvegicus, the IC50, lay at 25 nM. In addition, the Binding on Albumin amounted to 83.7%.
